Experimental data published in ChEMBL document CHEMBL1145090, “In vitro analysis of stable, receptor-selective neurotensin[8-13] analogues” (J Med Chem, 2003).
Numbered stars: 1 amine (or outer) side, 2 acyl side, 3 side chain; on linkers, the order of the positions; unused ones are H or OH. Square brackets hold non-standard residues; d marks the D form. Peptide text beside a SMILES is read from it. X7 = CCNC(=N)NCCC[C@H](N)C(=O)/N=C(/N)NCCC[C@H](N[*:1])C(=O)[*:2]; X9 = NC1=NCCN1CCC[C@H](N[*:1])C(=O)[*:2]; Tle = CC(C)(C)[C@H](N)C(=O)O; hLys = NCCCCC[C@H](N)C(=O)O

Assays:
[1] = Plasma half life in rat serum; assay type: ADME, organism-based
[2] = molecular target: Neurotensin receptor type 2 (Homo sapiens, UniProt O95665); test: Evaluated for binding affinity by inhibiting binding of [125I]Tyr(3)-NT to human Neurotensin receptor 2
Chain of Neurotensin receptor type 2 (O95665 whole entry): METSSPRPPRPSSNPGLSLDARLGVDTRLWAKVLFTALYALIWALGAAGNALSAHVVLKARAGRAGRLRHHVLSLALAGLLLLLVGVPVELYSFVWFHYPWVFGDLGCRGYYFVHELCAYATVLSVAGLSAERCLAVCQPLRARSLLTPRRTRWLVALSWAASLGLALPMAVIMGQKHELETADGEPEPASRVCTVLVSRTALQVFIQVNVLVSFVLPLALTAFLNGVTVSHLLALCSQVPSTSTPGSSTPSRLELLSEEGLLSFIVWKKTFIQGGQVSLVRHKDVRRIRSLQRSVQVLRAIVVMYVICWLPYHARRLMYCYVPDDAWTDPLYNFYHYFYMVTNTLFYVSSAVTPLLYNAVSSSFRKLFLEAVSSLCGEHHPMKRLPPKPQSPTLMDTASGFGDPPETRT

Sortilin = molecular target: T1, Sortilin (Homo sapiens, UniProt Q99523); test: Evaluated for binding affinity by inhibiting binding of [125I]Tyr(3)-NT to human Neurotensin receptor 3
T1 sequence (Q99523 whole entry): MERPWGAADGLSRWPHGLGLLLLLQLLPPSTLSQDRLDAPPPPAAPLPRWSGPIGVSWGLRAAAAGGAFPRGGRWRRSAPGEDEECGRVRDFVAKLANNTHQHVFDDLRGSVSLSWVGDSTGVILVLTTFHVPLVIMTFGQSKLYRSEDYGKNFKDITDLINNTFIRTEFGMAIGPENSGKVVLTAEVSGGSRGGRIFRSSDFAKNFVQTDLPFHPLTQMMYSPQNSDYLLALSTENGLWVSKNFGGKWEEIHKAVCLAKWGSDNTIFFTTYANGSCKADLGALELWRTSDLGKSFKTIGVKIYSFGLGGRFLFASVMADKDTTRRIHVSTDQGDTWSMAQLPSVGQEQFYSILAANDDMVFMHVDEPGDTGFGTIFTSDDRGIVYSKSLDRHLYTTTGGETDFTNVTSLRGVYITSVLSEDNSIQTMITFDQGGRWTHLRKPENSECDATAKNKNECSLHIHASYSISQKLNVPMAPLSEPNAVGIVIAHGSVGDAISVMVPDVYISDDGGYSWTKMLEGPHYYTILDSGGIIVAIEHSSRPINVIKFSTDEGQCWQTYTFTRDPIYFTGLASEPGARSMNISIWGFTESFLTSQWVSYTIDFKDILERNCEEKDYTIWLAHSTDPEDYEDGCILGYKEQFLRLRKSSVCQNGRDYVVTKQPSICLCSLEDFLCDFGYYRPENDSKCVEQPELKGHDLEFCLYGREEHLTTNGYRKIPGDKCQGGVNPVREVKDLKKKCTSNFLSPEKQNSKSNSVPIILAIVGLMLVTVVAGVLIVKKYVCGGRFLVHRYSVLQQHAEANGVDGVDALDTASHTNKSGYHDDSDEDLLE
Method in brief: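 Whole cells (2 × 10^5) transiently expressing human NTR-3, ~60 h post-transfection. Equilibrated 10 min in Earle's Tris-HEPES pH 7.5 with 0.1% glucose and 0.1% BSA, then incubated 30 min at 37 °C with 0.4 nM 125I-Tyr(3)-NT, 0.8 mM 1,10-phenanthroline and increasing peptide. Washed, lysed in 0.1 N NaOH, gamma-counted. Nonspecific binding with 1 µM NT. IC50 taken.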

[3] = molecular target: Neurotensin receptor type 1 (Homo sapiens, UniProt P30989); test: Evaluated for binding affinity by inhibiting binding of [125I]-Tyr(3)-NT to human Neurotensin receptor 1
Chain of Neurotensin receptor type 1 (P30989 whole entry): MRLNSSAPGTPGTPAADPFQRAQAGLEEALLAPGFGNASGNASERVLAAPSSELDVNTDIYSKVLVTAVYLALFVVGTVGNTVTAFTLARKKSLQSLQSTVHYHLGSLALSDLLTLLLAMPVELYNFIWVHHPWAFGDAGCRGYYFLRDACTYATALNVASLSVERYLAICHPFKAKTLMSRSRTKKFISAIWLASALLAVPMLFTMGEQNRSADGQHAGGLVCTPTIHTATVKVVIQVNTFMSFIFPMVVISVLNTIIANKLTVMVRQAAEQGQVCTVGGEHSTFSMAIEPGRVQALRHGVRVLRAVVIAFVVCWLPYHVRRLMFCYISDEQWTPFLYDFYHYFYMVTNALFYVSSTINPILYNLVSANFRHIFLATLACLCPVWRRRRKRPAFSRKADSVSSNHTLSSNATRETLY

SMILES | half-life [1] [h] | IC50 [2] [nM] | IC50 (Sortilin) [nM] | IC50 [3] [nM]
CC[C@H](C)[C@H](NC(=O)[C@H](Cc1ccc(O)cc1)NC(=O)[C@@H]1CCCN1C(=O)[C@@H](N)CCC/N=C(/N)NC(=O)[C@@H](N)CCCN=C(N)N)C(=O)N[C@@H](CC(C)C)C(=O)O | 2.9 | 0.9 | 1740 | 0.4
CC[C@H](C)[C@H](NC(=O)[C@H](Cc1ccc(O)cc1)NC(=O)[C@@H]1CCCN1C(=O)[C@@H](N)CCC/N=C(/N)NC(=O)[C@@H](N)CCCCN(C)C)C(=O)N[C@@H](CC(C)C)C(=O)O | 2.12 | 2.8 | 1620 | 0.4
CC[C@H](C)[C@H](NC(=O)[C@H](Cc1ccc(O)cc1)NC(=O)[C@@H]1CCCN1C(=O)[C@@H](N)CCCNC(=N)NC(=O)[C@@H](N)CCCCC[N+](C)(C)C)C(=O)N[C@@H](CC(C)C)C(=O)O | 1.72 | 3.1 | 550 | 0.51
CC[C@H](C)[C@H](NC(=O)[C@H](Cc1ccc(O)cc1)NC(=O)[C@@H]1CCCN1C(=O)[C@@H](N)CCCN=C(N)NC(=O)[C@@H](N)CCCNC)C(=O)N[C@@H](CC(C)C)C(=O)O | – | 3.5 | 640 | –
CC[C@H](C)[C@H](NC(=O)[C@H](Cc1ccc(O)cc1)NC(=O)[C@@H]1CCCN1C(=O)[C@@H](N)CCC/N=C(/N)NC(=O)[C@@H](N)CCCN(C)C)C(=O)N[C@@H](CC(C)C)C(=O)O | – | 5.1 | 480 | –
CC[C@H](C)[C@H](NC(=O)[C@H](Cc1ccc(O)cc1)NC(=O)[C@@H]1CCCN1C(=O)[C@@H](N)CCC/N=C(/N)NC(=O)[C@@H](N)CCCCCNC)C(=O)N[C@@H](CC(C)C)C(=O)O | 3.52 | 6.9 | 400 | 0.52
CC[C@H](C)[C@H](NC(=O)[C@H](Cc1ccc(O)cc1)NC(=O)[C@@H]1CCCN1C(=O)[C@@H](N)CCC/N=C(/N)NC(=O)[C@@H](N)CCCCCN(C)C)C(=O)N[C@@H](CC(C)C)C(=O)O | 2.1 | 3.5 | 700 | 0.28
CCNC(=N)NCCC[C@H](N)C(=O)N[C@@H](CCCNC(=N)N)C(=O)N1CCC[C@H]1C(=O)N[C@@H](Cc1ccc(O)cc1)C(=O)N[C@H](C(=O)N[C@@H](CC(C)C)C(=O)O)[C@@H](C)CC | 0.525 | – | – | –
CC[C@H](C)[C@H](NC(=O)[C@H](Cc1ccc(O)cc1)NC(=O)[C@@H]1CCCN1C(=O)[C@@H](N)CCC/N=C(/N)NC(=O)[C@@H](N)CCCCNC)C(=O)N[C@@H](CC(C)C)C(=O)O | 2.13 | 1.8 | 1150 | 0.34
CC[C@H](C)[C@H](NC(=O)[C@H](Cc1ccc(O)cc1)NC(=O)[C@@H]1CCCN1C(=O)[C@@H](N)CCC/N=C(/N)NC(=O)[C@@H](N)CCCCCN)C(=O)N[C@@H](CC(C)C)C(=O)O | 2.55 | 0.7 | 1200 | 0.38
CC[C@H](C)[C@H](NC(=O)[C@H](Cc1ccc(O)cc1)NC(=O)[C@@H]1CCCN1C(=O)[C@@H](N)CCC/N=C(/N)NC(=O)[C@@H](N)CCCN1CCN=C1N)C(=O)N[C@@H](CC(C)C)C(=O)O | – | 0.23 | 590 | –
CC[C@H](C)[C@H](NC(=O)[C@H](Cc1ccc(O)cc1)NC(=O)[C@@H]1CCCN1C(=O)[C@@H](N)CCCN=C(N)NC(=O)[C@@H](N)CCCN)C(=O)N[C@@H](CC(C)C)C(=O)O | 2.23 | 3 | 1400 | 0.59
CC[C@H](C)[C@H](NC(=O)[C@H](Cc1ccc(O)cc1)NC(=O)[C@@H]1CCCN1C(=O)[C@H](CCCNC(=N)N)NC(=O)[C@@H](N)CCCNC(=N)N)C(=O)N[C@@H](CC(C)C)C(=O)O | 0.0983 | – | – | –
CC[C@H](C)[C@H](NC(=O)[C@H](Cc1ccc(O)cc1)NC(=O)[C@@H]1CCCN1C(=O)[C@@H](N)CCCN=C(N)NC(=O)[C@@H](N)CCCCN)C(=O)N[C@@H](CC(C)C)C(=O)O | 2.27 | 2.1 | 512 | 0.3
CC[C@H](C)[C@H](NC(=O)[C@H](Cc1ccc(O)cc1)NC(=O)[C@@H]1CCCN1C(=O)[C@H](CCCNC(=N)N)NC(=O)[C@@H](N)CCCN=C(N)NC)C(=O)N[C@@H](CC(C)C)C(=O)O | 0.237 | – | – | –
CC[C@H](C)[C@H](NC(=O)[C@H](Cc1ccc(O)cc1)NC(=O)[C@@H]1CCCN1C(=O)[C@@H](N)CCCN=C(N)NC(=O)[C@@H](N)CCCN=C(N)NC)C(=O)N[C@@H](CC(C)C)C(=O)O | – | 0.67 | 720 | –
CC(C)C[C@H](NC(=O)[C@@H](NC(=O)[C@H](Cc1c[nH]c2ccccc12)NC(=O)[C@@H]1CCCN1C(=O)[C@@H](N)CCCN=C(N)NC(=O)[C@@H](N)CCCCCN)C(C)(C)C)C(=O)O (H-R(hLys)PW[Tle]L-OH) | > 24 | 500 | 53700 | 133
CC(C)C[C@H](NC(=O)[C@@H](NC(=O)[C@H](Cc1ccc(O)cc1)NC(=O)[C@@H]1CCCN1C(=O)[C@@H](N)CCCN=C(N)NC(=O)[C@@H](N)CCCCCN)C(C)(C)C)C(=O)O (H-R(hLys)PY[Tle]L-OH) | – | 11.1 | 4000 | –
CCNC(=N)NCCC[C@H](N)C(=O)/N=C(/N)NCCC[C@H](N)C(=O)N1CCC[C@H]1C(=O)N[C@@H](Cc1ccc(O)cc1)C(=O)N[C@H](C(=O)N[C@@H](CC(C)C)C(=O)O)[C@@H](C)CC (H-[X7]PYIL-OH) | – | 0.3 | 480 | –
CC[C@H](C)[C@H](NC(=O)[C@H](Cc1ccc(O)cc1)NC(=O)[C@@H]1CCCN1C(=O)[C@H](CCCNC(=N)N)NC(=O)[C@@H](N)CCCN1CCN=C1N)C(=O)N[C@@H](CC(C)C)C(=O)O (H-[X9]RPYIL-OH) | 0.275 | – | – | –
CC(C)C[C@H](NC(=O)[C@@H](NC(=O)[C@H](Cc1ccc(O)cc1)NC(=O)[C@@H]1CCCN1C(=O)[C@H](CCCNC(=N)N)NC(=O)[C@@H](N)CCCCCN)C(C)(C)C)C(=O)O (H-[hLys]RPY[Tle]L-OH) | > 24 | – | – | 5.71
